{"source": "paper PMC5760267", "about": "(ChemMedChem, 2016)", "data": [{"biological_target": "human immunoproteasome β5i (Homo sapiens, UniProt P20618+P28062)", "test": "IC50 against β5i", "format": "biochemical", "details": "relative to the P1-β-Ala parents PKS2251 and PKS2252, respectively", "method_in_brief": "(§1)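 Human immunoproteasome β5i activity was read as ac-ANW-AMC hydrolysis, and constitutive β5c activity as suc-LLVY-AMC hydrolysis. IC50s were determined by a previously reported method. Apparent selectivity index = IC50β5c / IC50β5i. Data reported as mean ± SEM.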", "units": {"reduction of potency against β5i": "fold"}, "values": [{"smiles": "Cc1ccc(S(=O)(=O)N[C@H](CC(=O)N[C@@H](C)C(=O)NCc2cccc3ccccc23)CC(=O)NC(C)(C)C)cc1", "note": "[PKS2279]", "reduction of potency against β5i": 2.5}, {"smiles": "C[C@H](NC(=O)C[C@H](CC(=O)NC(C)(C)C)NC(=O)CCc1ccccc1)C(=O)NCc1cccc2ccccc12", "note": "[PKS2278]", "reduction of potency against β5i": 58}]}, {"biological_target": "human immunoproteasome β5i (Homo sapiens, UniProt P20618+P28062)", "test": "IC50 against β5i", "format": "biochemical", "details": "β5i over β5c", "method_in_brief": "as §1", "values": [{"smiles": "Cc1ccc(S(=O)(=O)N[C@H](CC(=O)N[C@@H](C)C(=O)NCc2cccc3ccccc23)CC(=O)NC(C)(C)C)cc1", "note": "[PKS2279]", "SIapp: apparent selectivity index = IC50β5c / IC50β5i": 2521}, {"smiles": "C[C@@H](CC(=O)NCc1cccc2ccccc12)NC(=O)[C@H](CC(=O)NC(C)(C)C)NC(=O)CCc1ccccc1", "note": "[PKS2251]", "SIapp: apparent selectivity index = IC50β5c / IC50β5i": 1333}, {"smiles": "Cc1ccc(S(=O)(=O)N[C@@H](CC(=O)NC(C)(C)C)C(=O)N[C@@H](C)CC(=O)NCc2cccc3ccccc23)cc1", "note": "[PKS2252]", "SIapp: apparent selectivity index = IC50β5c / IC50β5i": 13600}, {"smiles": "Cc1cc(C(=O)N[C@@H](CC(=O)NC(C)(C)C)C(=O)N[C@@H](C)CC(=O)NCc2cccc3ccccc23)no1", "note": "[PKS2249]", "SIapp: apparent selectivity index = IC50β5c / IC50β5i": 465}]}]}
